Measurements from ChEMBL document CHEMBL1135756, “Solid phase synthesis and evaluation of Tyr-Tic-Phe-Phe(p-NHCOCH(2)Br) ([Phe(p-bromoacetamide)(4)]TIPP), a potent affinity label for delta opioid receptors” (J Med Chem, 2002).
Non-standard residues stand in square brackets, D forms with d. Residues, ends and D or L forms follow the SMILES beside them. *: point of attachment. Phe(4-NH2) = Nc1ccc(C[C@H](N)C(=O)O)cc1; Tic = O=C(O)[C@@H]1Cc2ccccc2CN1; BrAc = O=C(CBr)*

Tests used:
Mu-type opioid receptor = Mu-type opioid receptor (Rattus norvegicus, UniProt P33535); test: Inhibitory activity against Opioid receptor mu 1 using [3H]DAMGO
[1] = molecular target: T1, Delta-type opioid receptor (Mus musculus, UniProt P32300); test: Inhibitory activity against Opioid receptor delta 1 using [3H]DPDPE
Outline: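 Competition binding on membranes of CHO cells stably transfected with cloned δ opioid receptors, using [³H]DPDPE as radioligand under standard (equilibrium) conditions. IC50 is the mean ± SEM of 3–7 independent determinations.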

[2] = molecular target: T1, Delta-type opioid receptor; test: Binding affinity towards Opioid receptor delta 1
Outline: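 Competition binding against [³H]DPDPE on membranes of CHO cells stably transfected with cloned δ opioid receptors, under standard (equilibrium) conditions. The IC₅₀ is displacement of radioligand, averaged over 3–7 independent determinations ± SEM.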

[3] = molecular target: Delta-type opioid receptor (Mus musculus) (UniProt P32300); test: Inhibition of cyclic adenosine 3',5'-monophosphate (cAMP) formation by recombinant Opioid receptor delta 1 in adenylyl cyclase assay; assay type: functional; conditions: concentration not given here
[4] = molecular target: Kappa-type opioid receptor (Cavia porcellus, UniProt P41144); test: Inhibitory activity against Opioid receptor kappa 1 using [3H]diprenorphine
Kappa-type opioid receptor, sequence (P41144 whole entry): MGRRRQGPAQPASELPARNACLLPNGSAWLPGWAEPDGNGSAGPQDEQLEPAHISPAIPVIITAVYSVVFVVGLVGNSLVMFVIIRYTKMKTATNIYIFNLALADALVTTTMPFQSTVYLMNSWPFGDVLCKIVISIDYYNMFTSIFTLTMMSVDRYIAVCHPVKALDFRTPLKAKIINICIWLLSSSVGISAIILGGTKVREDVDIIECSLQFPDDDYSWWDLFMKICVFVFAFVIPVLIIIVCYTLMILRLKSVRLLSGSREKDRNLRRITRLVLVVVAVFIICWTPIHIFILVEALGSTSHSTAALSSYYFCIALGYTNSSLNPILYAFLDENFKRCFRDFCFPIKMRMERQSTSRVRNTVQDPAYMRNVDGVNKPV

Mu-type opioid receptor, sequence (P33535 whole entry): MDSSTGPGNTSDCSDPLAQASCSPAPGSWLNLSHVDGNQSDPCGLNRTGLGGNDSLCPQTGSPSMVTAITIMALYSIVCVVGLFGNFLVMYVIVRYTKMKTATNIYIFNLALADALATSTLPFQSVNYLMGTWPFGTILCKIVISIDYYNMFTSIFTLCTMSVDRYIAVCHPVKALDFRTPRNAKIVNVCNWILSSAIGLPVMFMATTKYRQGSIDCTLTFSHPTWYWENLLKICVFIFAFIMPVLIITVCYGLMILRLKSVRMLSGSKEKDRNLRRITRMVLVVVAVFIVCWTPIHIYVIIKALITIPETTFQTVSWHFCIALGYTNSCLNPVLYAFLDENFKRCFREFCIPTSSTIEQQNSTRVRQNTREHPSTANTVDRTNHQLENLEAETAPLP
T1 sequence (P32300 whole entry): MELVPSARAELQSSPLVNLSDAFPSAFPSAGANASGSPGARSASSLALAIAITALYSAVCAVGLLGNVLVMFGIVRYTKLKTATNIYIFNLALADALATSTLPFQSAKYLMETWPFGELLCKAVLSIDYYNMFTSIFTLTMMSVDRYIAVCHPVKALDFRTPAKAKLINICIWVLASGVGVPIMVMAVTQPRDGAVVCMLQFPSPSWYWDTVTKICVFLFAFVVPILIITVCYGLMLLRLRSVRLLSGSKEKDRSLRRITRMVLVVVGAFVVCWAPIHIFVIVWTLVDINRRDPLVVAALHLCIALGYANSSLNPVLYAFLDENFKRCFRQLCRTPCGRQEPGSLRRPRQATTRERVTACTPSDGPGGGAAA
Delta-type opioid receptor (Mus musculus), sequence (P32300 whole entry): as above

Row | SMILES | IC50 (Mu-type opioid receptor) [µM] | IC50 [1] [nM] | Ki [2] [nM] | inhibition [3] [%] | IC50 [4] [µM]
1 | N[C@@H](Cc1ccc(O)cc1)C(=O)N1Cc2ccccc2C[C@H]1C(=O)N[C@@H](Cc1ccccc1)C(=O)N[C@@H](Cc1ccccc1)C(=O)O (H-Y[Tic]FF-OH) | 10 | 14.1 | 1.22 |  | 
2 | N[C@@H](Cc1ccc(O)cc1)C(=O)N1Cc2ccccc2C[C@H]1C(=O)N[C@@H](Cc1ccccc1)C(=O)N[C@@H](Cc1ccc(NC(=O)CBr)cc1)C(=O)O (H-Y[Tic]F[Phe(4-NH2)](BrAc)-OH) | > 5.39 | 5.4 |  | 65 | > 10
3 | Nc1ccc(C[C@H](NC(=O)[C@H](Cc2ccccc2)NC(=O)[C@@H]2Cc3ccccc3CN2C(=O)[C@@H](N)Cc2ccc(O)cc2)C(=O)O)cc1 (H-Y[Tic]F[Phe(4-NH2)]-OH) | > 10 | 19.9 |  |  | > 10
4 | N[C@@H](Cc1ccc(O)cc1)C(=O)N1Cc2ccccc2C[C@H]1C(=O)N[C@@H](Cc1ccc(NC(=O)CBr)cc1)C(=O)N[C@@H](Cc1ccccc1)C(=O)O (H-Y[Tic][Phe(4-NH2)](BrAc)F-OH) | > 10 | 65 |  |  | 
5 | Nc1ccc(C[C@H](NC(=O)[C@@H]2Cc3ccccc3CN2C(=O)[C@@H](N)Cc2ccc(O)cc2)C(=O)N[C@@H](Cc2ccccc2)C(=O)O)cc1 (H-Y[Tic][Phe(4-NH2)]F-OH) | > 10 | 36.2 |  |  | 
